Experimental data pooled from the literature.
Target: MAP/microtubule affinity-regulating kinase 4 (MARK4, Homo sapiens, UniProt Q96L34)
Residues used in one study (Q96L34 1-752): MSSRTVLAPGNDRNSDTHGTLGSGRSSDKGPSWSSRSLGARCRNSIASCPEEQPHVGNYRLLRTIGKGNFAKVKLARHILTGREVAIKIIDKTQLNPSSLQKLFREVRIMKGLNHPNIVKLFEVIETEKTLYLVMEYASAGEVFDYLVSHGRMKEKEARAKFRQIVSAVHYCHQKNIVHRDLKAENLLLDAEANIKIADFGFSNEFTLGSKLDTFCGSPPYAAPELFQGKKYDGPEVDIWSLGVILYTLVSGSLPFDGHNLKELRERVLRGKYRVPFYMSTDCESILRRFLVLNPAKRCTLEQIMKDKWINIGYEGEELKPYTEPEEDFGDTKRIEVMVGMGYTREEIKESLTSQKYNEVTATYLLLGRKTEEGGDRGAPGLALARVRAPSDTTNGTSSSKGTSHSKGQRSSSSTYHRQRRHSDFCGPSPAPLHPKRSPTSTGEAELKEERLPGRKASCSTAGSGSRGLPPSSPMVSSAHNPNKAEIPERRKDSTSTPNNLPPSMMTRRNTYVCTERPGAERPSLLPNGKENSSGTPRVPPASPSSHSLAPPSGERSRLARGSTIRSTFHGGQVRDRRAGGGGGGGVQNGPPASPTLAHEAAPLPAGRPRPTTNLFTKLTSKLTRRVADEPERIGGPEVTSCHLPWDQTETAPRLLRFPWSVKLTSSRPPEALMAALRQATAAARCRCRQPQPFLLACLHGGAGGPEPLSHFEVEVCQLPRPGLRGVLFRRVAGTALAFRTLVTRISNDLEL

SMILES	test	conditions	remaining binding
O=C(c1ccc(Nc2ncc(Cl)c(-c3ccc(Cl)s3)n2)cc1)N1CCC(N2CCCC2)CC1	binding, competition with immobilised ligand	1 µM	23%
COc1ccc2c(O[C@@H]3C[C@H]4C(=O)N[C@]5(C(=O)O)CC5/C=C\CCCCC[C@H](NC(=O)OC5CCCC5)C(=O)N4C3)cc(-c3csc(NC(=O)C(C)C)n3)nc2c1C (some centres unmarked)	cell-free assay, competition with immobilised ligand	1 µM	99%
Nc1ncc2c(n1)-c1c([nH]c3ccc(C#CC4CC4)cc13)CCCC2	binding, competition with immobilised ligand	1 µM	100%
CN(C)c1nccc(-c2cnc3ncccn23)n1	binding	1 µM	93%
FC(F)(F)c1ccc2c(c1)nc(-c1cccnc1)n2C1CC1	cell-free assay, competition with immobilised ligand	1 µM	100%
COc1cnc(Nc2cccc(S(N)(=O)=O)c2)nc1N1CCN(c2ccccc2)CC1	binding, competition with immobilised ligand	1 µM	86%
CN(CCCC(F)(F)F)c1nccc(-c2cnn3ncccc23)n1	binding	1 µM	90%
O=C(NCCCN1CCOCC1)c1ccc(Nc2nccc(-c3cc4ccccc4s3)n2)cc1	binding, competition with immobilised ligand	1 µM	60%
CNCc1ccccc1-c1csc([C@@H](C)Nc2nc(C)nc3cc(OC)c(OC)cc23)c1	cell-free assay, competition with immobilised ligand	1 µM	100%
COc1ccnn2ncc(-c3ccnc(N(C)C)n3)c12	binding	1 µM	100%
FC(F)(F)Oc1cccc(-c2cnc3ccc(-c4ccncc4)nn23)c1	cell-free assay, competition with immobilised ligand	5 µM	80%
O=C1CCc2cc(Nc3cc(OC4CCOCC4)c([N+](=O)[O-])cc3Cl)ccc2N1	cell-free assay, competition with immobilised ligand	1 µM	100%
O=C(NCC1CCOCC1)c1n[nH]cc1NC(=O)c1c(F)cccc1F	binding, competition with immobilised ligand	1 µM	98%
O=C(NCCCN1CCOCC1)c1ccc(Nc2ncc(Cl)c(-c3ccc(Cl)s3)n2)cc1	binding, competition with immobilised ligand	1 µM	24%
c1cnn2ncc(-c3ccnc(N4CCC45COC5)n3)c2c1	binding	1 µM	84%
COc1cnc(Nc2cccc(S(N)(=O)=O)c2)nc1N1CCN(c2ccccc2)C(=O)C1	binding, competition with immobilised ligand	1 µM	100%
Cc1cnn2ncc(-c3ccnc(N(C)C)n3)c2c1	binding	1 µM	91%
O=C(O)c1cc(-c2ccc(C3CCNCC3)cc2)c2ccc(-c3ccc(C(F)(F)F)cc3)cc2c1	cell-free assay, competition with immobilised ligand	1 µM	100%
CN(c1nccc(-c2cnn3ncccc23)n1)C1CC1	binding	1 µM	76%
CC(C)CC(=O)N1CCc2nc(-c3ccc(Br)cc3)nc(N(C)Cc3ccccc3)c2C1	cell-free assay, competition with immobilised ligand	0.1 µM	100%
